Results taken from ChEMBL document CHEMBL1123039, “N-substituted imidazolines and ethylenediamines and their action on alpha- and beta-adrenergic receptors” (1985).

How the values were obtained:
Rattus norvegicus [1] = experiment: The dose required to increase diastolic blood pressure by 50 mmHg in pithed rats after intravenous administration; assay type: functional; conditions: Artery
In short: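 Pithed rat preparation with the right femoral vein cannulated for iv dosing (1 mL/kg). At least 30 min equilibration preceded drugs. Pressor effect was read as the increase in diastolic blood pressure (mmHg), and heart rate was recorded by a pulse-triggered cardiotachometer. Values are mean ± SEM.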

[2] = system: Adrenergic receptor alpha (Rattus norvegicus); experiment: The selectivity was evaluated against alpha 1 and alpha 2 adrenoceptors
Rattus norvegicus [3] = experiment: Tested for alpha1 adrenoceptor-Mediated Pressor Response in Pithed Rats; Dose ratio subsequent administration of antagonist (Prazosin) intravenously at a dose of 0.1 mg/kg; assay type: functional; conditions: route intravenous
In short: (§1)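 Pithed rats; drugs given iv through the cannulated right femoral vein at 1 mL/kg after at least 30 min equilibration. Pressor responses to the agonist were recorded as rises in diastolic blood pressure (mmHg), with and without pretreatment with prazosin (0.1 mg/kg, iv; α1-selective) or yohimbine (1 mg/kg, iv; α2-selective). Shift of the agonist dose-response was expressed as a dose ratio (mean ± SEM).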

Rattus norvegicus [4] = experiment: Tested for alpha-2 adrenoceptor-Mediated Pressor Response in Pithed Rats; Dose ratio by subsequent administration of antagonist (yohimbine) intravenously at a dose of 1 mg/kg; assay type: functional; conditions: route intravenous; in short: as §1
Rattus norvegicus [5] = experiment: Tested for alpha-1 adrenoceptor-Mediated Pressor response in Pithed Rats; Dose ratio subsequent administration of antagonist (Prazosin) intravenously at a dose of 0.1 mg/kg; assay type: functional; conditions: route intravenous
In short: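 Pithed rats; drugs given iv via the right femoral vein at 1 mL/kg after at least 30 min equilibration. The pressor response is the rise in diastolic blood pressure (mmHg). Agonist pressor responses were measured after α1-selective blockade with prazosin (0.1 mg/kg, iv), and the dose ratio for the pressor response was derived. Values are mean ± SEM.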

Br.Br.CCN1CCc2nc(N)oc2CC1
ED50 (Rattus norvegicus [1]): 0.026 mg/kg

Cl.Cl.NCCNCCc1ccc(O)c(O)c1
Selectivity [2]: 0.3
Dose ratio (Rattus norvegicus [3]): 1.7
ED50 (Rattus norvegicus [1]): 0.028 mg/kg
Dose ratio (Rattus norvegicus [4]): 5.7

Cl.Oc1ccc(CN2C=NCC2)cc1O
Selectivity [2]: 2.2
Dose ratio (Rattus norvegicus [3]): 5.3
ED50 (Rattus norvegicus [1]): 0.035 mg/kg
Dose ratio (Rattus norvegicus [4]): 2.4

Cl.Oc1ccc(CCN2C=NCC2)cc1O
Selectivity [2]: 0.7
Dose ratio (Rattus norvegicus [3]): 1.3
ED50 (Rattus norvegicus [1]): 0.024 mg/kg
Dose ratio (Rattus norvegicus [4]): 2.1

Cl.Cl.NCCNCc1ccc(O)c(O)c1
Selectivity [2]: 1.3
Dose ratio (Rattus norvegicus [3]): 5.5
ED50 (Rattus norvegicus [1]): 0.305 mg/kg
Dose ratio (Rattus norvegicus [4]): 4.4

Oc1ccc(CC2=NCCN2)cc1O
Selectivity [2]: 2
Dose ratio (Rattus norvegicus [5]): 0.8
ED50 (Rattus norvegicus [1]): 0.00035 mg/kg
Dose ratio (Rattus norvegicus [4]): 0.4

c1ccc(C2CC2)c(OCC2=NCCN2)c1 [CIRAZOLINE]
ED50 (Rattus norvegicus [1]): 0.0006 mg/kg
